SMILES strings stand for the structures. Calls of active or inactive are those of the source. The rule behind the calls is not given here.

Assay [1] deals with Rattus norvegicus. Kind of assay: Antagonist activity at 5HT3 receptor in iv dosed Sprague-Dawley rat assessed as inhibition of 1-phenylbiguanide-induced bradycardia administered 5 mins before 1-phenylbiguanide challenge measured after 5 to 30 mins post-treatment by von Bezold-Jarisch reflex test. Type of assay: functional. A digest of the protocol: (§1)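 Urethane-anesthetized rats, compound given iv. Agonism was scored as the compound itself evoking the von Bezold-Jarisch reflex (bradycardia). Antagonism was tested by giving the compound iv 5, 15 or 30 min before phenylbiguanide (PBG) and scoring the reduction of PBG-evoked bradycardia. ED50 is the dose giving half of the maximal bradycardia evoked by the same compound.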

In assay [2] the test system is Rattus norvegicus. Description: Agonist activity at 5HT3 receptor in Sprague-Dawley rat assessed as induction of bradycardia at 1 ug/kg, iv measured after 5 to 30 mins post-treatment by von Bezold-Jarisch reflex test. Type of assay: functional, organism-based. A digest of the protocol: as §1
Assay [3] deals with Rattus norvegicus. Kind of assay: Antagonist activity at 5HT3 receptor in Sprague-Dawley rat assessed as inhibition of 1-phenylbiguanide-induced bradycardia at 1 ug/kg, iv administered 5 mins before 1-phenylbiguanide challenge measured after 5 to 30 mins post-treatment by von Bezold-Jarisch reflex test. It counts as functional, organism-based. A digest of the protocol: as §1

Assay [4] concerns Rattus norvegicus. Description: Agonist activity at 5HT3 receptor in Sprague-Dawley rat assessed as induction of bradycardia at 10 ug/kg, iv measured after 5 to 30 mins post-treatment by von Bezold-Jarisch reflex test. It counts as functional. The procedure, abridged:
as §1

Assay [5] has as its system Rattus norvegicus. Kind of assay: Antagonist activity at 5HT3 receptor in Sprague-Dawley rat assessed as inhibition of 1-phenylbiguanide-induced bradycardia at 10 ug/kg, iv administered 5 mins before 1-phenylbiguanide challenge measured after 5 to 30 mins post-treatment by von Bezold-Jarisch reflex test. Type of assay: functional. A digest of the protocol: as §1
The test system of assay [6] is Rattus norvegicus. Kind of assay: Agonist activity at 5HT3 receptor in Sprague-Dawley rat assessed as induction of bradycardia at 50 ug/kg, iv measured after 5 to 30 mins post-treatment by von Bezold-Jarisch reflex test. It counts as functional. A digest of the protocol:
as §1

In assay [7] the test system is Rattus norvegicus. Description: Antagonist activity at 5HT3 receptor in Sprague-Dawley rat assessed as inhibition of 1-phenylbiguanide-induced bradycardia at 50 ug/kg, iv administered 5 mins before 1-phenylbiguanide challenge measured after 5 to 30 mins post-treatment by von Bezold-Jarisch reflex test. Type of assay: functional. The procedure, abridged: as §1
Assay [8] concerns Rattus norvegicus. Kind of assay: Agonist activity at 5HT3 receptor in Sprague-Dawley rat assessed as induction of bradycardia at 100 ug/kg, iv measured after 5 to 30 mins post-treatment by von Bezold-Jarisch reflex test. It counts as functional. The procedure, abridged:
as §1

Assay [9] deals with Rattus norvegicus. Kind of assay: Antagonist activity at 5HT3 receptor in Sprague-Dawley rat assessed as inhibition of 1-phenylbiguanide-induced bradycardia at 100 ug/kg, iv administered 5 mins before 1-phenylbiguanide challenge measured after 5 to 30 mins post-treatment by von Bezold-Jarisch reflex test. Type of assay: functional. A digest of the protocol: as §1
The target of assay [10] is T1, Adrenergic receptor alpha-1 (Rattus norvegicus, UniProt P15823+P23944+P43140).
T1 sequence (P15823 whole entry): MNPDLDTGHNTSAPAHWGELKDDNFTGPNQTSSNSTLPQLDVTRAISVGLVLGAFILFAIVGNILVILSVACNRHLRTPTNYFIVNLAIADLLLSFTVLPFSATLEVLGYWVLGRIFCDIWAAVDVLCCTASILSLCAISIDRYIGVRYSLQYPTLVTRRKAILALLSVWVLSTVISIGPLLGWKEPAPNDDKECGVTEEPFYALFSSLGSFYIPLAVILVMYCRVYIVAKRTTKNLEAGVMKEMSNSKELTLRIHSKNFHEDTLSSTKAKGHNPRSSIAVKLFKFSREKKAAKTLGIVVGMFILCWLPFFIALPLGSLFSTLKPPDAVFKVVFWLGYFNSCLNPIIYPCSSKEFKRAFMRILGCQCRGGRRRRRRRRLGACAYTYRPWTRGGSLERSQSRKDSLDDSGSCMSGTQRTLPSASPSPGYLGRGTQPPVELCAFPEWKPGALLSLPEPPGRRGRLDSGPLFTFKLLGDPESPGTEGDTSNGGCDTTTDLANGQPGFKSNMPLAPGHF
T1 sequence (P23944 whole entry): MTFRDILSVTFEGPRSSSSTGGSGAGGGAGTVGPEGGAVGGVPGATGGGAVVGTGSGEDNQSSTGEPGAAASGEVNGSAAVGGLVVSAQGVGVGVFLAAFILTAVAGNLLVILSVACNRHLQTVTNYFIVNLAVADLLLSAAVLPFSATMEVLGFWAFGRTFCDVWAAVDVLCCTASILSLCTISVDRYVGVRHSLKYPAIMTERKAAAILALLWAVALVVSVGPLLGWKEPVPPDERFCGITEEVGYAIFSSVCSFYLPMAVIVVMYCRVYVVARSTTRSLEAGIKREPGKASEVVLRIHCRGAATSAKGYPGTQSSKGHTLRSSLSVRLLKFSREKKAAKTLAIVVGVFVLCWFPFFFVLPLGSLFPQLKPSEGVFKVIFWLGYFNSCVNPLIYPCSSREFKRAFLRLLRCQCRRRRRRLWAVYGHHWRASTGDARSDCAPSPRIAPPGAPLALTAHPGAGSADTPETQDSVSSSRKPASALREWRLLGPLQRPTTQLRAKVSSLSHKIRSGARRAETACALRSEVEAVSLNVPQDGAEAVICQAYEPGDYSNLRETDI
T1 sequence (P43140 whole entry): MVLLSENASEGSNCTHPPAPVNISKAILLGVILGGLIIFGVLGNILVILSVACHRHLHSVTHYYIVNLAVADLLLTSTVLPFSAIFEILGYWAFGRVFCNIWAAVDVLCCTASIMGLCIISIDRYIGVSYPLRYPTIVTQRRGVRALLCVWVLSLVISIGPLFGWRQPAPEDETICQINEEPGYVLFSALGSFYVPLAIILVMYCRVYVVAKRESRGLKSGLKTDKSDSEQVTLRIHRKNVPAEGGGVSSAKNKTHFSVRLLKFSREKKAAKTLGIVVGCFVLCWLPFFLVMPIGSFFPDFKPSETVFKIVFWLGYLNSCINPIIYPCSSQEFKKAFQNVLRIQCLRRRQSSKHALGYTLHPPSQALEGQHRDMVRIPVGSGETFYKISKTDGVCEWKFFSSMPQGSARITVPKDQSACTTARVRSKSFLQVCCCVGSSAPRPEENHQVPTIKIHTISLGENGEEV
Kind of assay: Displacement of [3H]prazosin from adrenergic alpha1 receptor in rat cortex. (In general: Displacement assays read how much labelled ligand stays bound in the presence of the test substance.)

For assay [11], the target named is Muscarinic acetylcholine receptor. Description: Displacement of [3H]QNB from muscarinic receptor in rat cortex.

One may read the Ki as the equilibrium dissociation constant of an inhibitor or competing ligand from its target. Consider `Fc1ccc2c(c1)nc(N1CCN(Cc3c[nH]cn3)CC1)c1cccn12`, for which the ID50 in assay [1] turned out to be 0.01 mg/kg. Also, the outcome in assay [2] and in assay [3] was inactive. The result in assay [4], in assay [5], in assay [6], in [7] and in assay [9] was Active. In addition, in assay [8], the Activity came out at 40%. Moreover, the inhibitory constant (Ki) in assay [10] and in assay [11] was over 10 µM in each case.

The record behind these values is ChEMBL document CHEMBL1154626, “Novel, potent, and selective quinoxaline-based 5-HT(3) receptor ligands. 1. Further structure-activity relationships and pharmacological characterization” (J Med Chem, 2009).
